The values below come from ChEMBL document CHEMBL1129989, “Minor structural differences in Boc-CCK-4 derivatives dictate affinity and selectivity for CCK-A and CCK-B receptors” (J Med Chem, 1997).

In assay [1] the target is Cholecystokinin type B receptor (Cavia porcellus). The experiment in a line: Displacement of [125I]- BH-CCK-8 from Cholecystokinin type B receptor of guinea pig cortex. (In a radioligand displacement assay an active substance lowers the binding of a labelled ligand.)
For assay [2], the species on record is Cavia porcellus. Nature of the assay: Relative affinity for type B (cortex) over type A (pancreatic) cholecystokinin receptors. In short, it runs like this:
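Selectivity ratio is IC50 in cortex divided by IC50 in pancreas. Both IC50s come from displacement of specific [125I]Bolton–Hunter CCK-8 binding, each determination run in duplicate.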

For assay [3], the target named is T1, Cholecystokinin receptor type A (Cavia porcellus, UniProt Q63931).
T1 sequence (Q63931 whole entry): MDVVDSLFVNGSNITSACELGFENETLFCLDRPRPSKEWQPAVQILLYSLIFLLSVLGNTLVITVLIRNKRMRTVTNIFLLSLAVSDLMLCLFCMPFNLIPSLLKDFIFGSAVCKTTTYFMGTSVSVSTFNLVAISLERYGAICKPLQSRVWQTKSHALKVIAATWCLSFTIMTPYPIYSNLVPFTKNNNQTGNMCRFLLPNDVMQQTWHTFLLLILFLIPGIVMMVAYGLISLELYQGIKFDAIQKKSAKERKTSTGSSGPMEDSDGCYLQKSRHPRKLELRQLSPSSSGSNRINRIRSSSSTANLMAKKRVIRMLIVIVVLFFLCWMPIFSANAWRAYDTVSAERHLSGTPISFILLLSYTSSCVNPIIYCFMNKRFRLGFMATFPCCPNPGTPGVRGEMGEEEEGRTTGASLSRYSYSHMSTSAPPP
Nature of the assay: Displacement of [125I]- BH-CCK-8 from Cholecystokinin type A receptor of guinea pig pancreas. In short, it runs like this:
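Competition binding in pancreas and cortex tissue membranes with [125I]Bolton–Hunter CCK-8 as radioligand. […] Values are means ± SE over several determinations, each run in duplicate with <5% sample variability.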

The test system of assay [4] is NCI-H345. The experiment in a line: The maximal response elicited by the compound (concentration of 1 uM) relative to the maximal response elicited by CCK-8. Type of assay: functional, Homo sapiens.
Assay [5] is filed under the species Cavia porcellus. Nature of the assay: Concentration that stimulated amylase release in guinea pig pancreatic acini relative to CCK-8. Type of assay: functional.
The species named for assay [6] is Cavia porcellus. The experiment in a line: The maximal response elicited by the compound (concentration of 100 uM) relative to the maximal response elicited by CCK-8 (1 uM) in the PI hydrolysis assay. Type of assay: functional.
Assay [7] relates to NCI-H345. The experiment in a line: Concentration that produced 50% of the maximal response in intracellular calcium mobilization in the NCI-H345 cells. The following applies: Homo sapiens. Type of assay: functional, cell-based. In a few lines: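 NCI-H345 cells carry the CCK-B/gastrin receptor. Intracellular calcium mobilization was read by indo-1 fluorescence. […] Values are means ± SE of several determinations.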
(Calcium flux is commonly read through the fluorescence of an indicator in the cells.)

Assay [8] has as its system NCI-H345. The experiment in a line: The maximal response elicited by the compound (concentration of 10 uM) relative to the maximal response elicited by CCK-8. Type of assay: functional, Homo sapiens.

*1 amine or outer side, *2 acyl side, *3 side chain or, on linkers, in order; H or OH if unused. Where a SMILES comes first, the peptide text is derived from it. Side-chain parts run from the residue outwards. The star is where a group is joined. NH(4-MeO-phenyl) = COc1ccc(N*)cc1; pNA = O=[N+]([O-])c1ccc(N*)cc1; X2 = O=[N+]([O-])c1cccc(N*)c1; NH(3-MeOPh) = COc1cccc(N*)c1; 3Abz = Nc1cccc(C(=O)O)c1; 4Abz = Nc1ccc(C(=O)O)cc1; X1 = CC(=O)c1ccc(N*)cc1; 2Abz = Nc1ccccc1C(=O)O; Boc = CC(C)(C)OC(=O)*; CO = O=C([*:1])[*:2]

`COC(=O)c1ccccc1NC(=O)NCCCC[C@H](NC(=O)[C@H](Cc1c[nH]c2ccccc12)NC(=O)OC(C)(C)C)C(=O)N[C@@H](CC(=O)O)C(=O)N[C@@H](Cc1ccccc1)C(N)=O` (Boc-WK([CO-2Abz-OMe])DF-NH2): the 50% inhibitory concentration (IC50) in assay [1] worked out at 3100 nM. Also, the C/P in the assay filed under Cavia porcellus [2] was found to be 91.
In assay [3], `COc1ccc(NC(=O)NCCCC[C@H](NC(=O)[C@H](Cc2c[nH]c3ccccc23)NC(=O)OC(C)(C)C)C(=O)N[C@@H](CC(=O)O)C(=O)N[C@@H](Cc2ccccc2)C(N)=O)cc1` (Boc-WK([CO-NH(4-MeO-phenyl)])DF-NH2) gave an IC50 of 14 nM. For the same compound, the C/P in the assay listed under Cavia porcellus [2] is 50.
For `CC(C)(C)OC(=O)N[C@@H](Cc1c[nH]c2ccccc12)C(=O)N[C@@H](CCCCNC(=O)Nc1cccc([N+](=O)[O-])c1)C(=O)N[C@@H](CC(=O)O)C(=O)N[C@@H](Cc1ccccc1)C(N)=O` (Boc-WK([CO-X2])DF-NH2), in that order: 5.8 nM and 210.
For `COc1cccc(NC(=O)NCCCC[C@H](NC(=O)[C@H](Cc2c[nH]c3ccccc23)NC(=O)OC(C)(C)C)C(=O)N[C@@H](CC(=O)O)C(=O)N[C@@H](Cc2ccccc2)C(N)=O)c1` (Boc-WK([CO-NH(3-MeOPh)])DF-NH2), in that order: 9.4 nM and 150.
In assay [3], `CC(C)(C)OC(=O)N[C@@H](Cc1c[nH]c2ccccc12)C(=O)N[C@@H](CCCCNC(=O)Nc1ccc([N+](=O)[O-])cc1)C(=O)N[C@@H](CC(=O)O)C(=O)N[C@@H](Cc1ccccc1)C(N)=O` (Boc-WK([CO-pNA])DF-NH2) yielded a concentration for half-maximal inhibition (IC50) of 41 nM. The Max response in the assay with NCI-H345 [4] is on record as 94%; in the assay listed under Cavia porcellus [6] it was 74%. For the same compound, the 50% effective concentration (EC50) amounted to 39 nM in the assay filed under Cavia porcellus [5] and 47 nM in the assay on NCI-H345 [7]. In addition, the C/P in the assay filed under Cavia porcellus [2] was found to be 0.75.
Regarding `COC(=O)c1cccc(NC(=O)NCCCC[C@H](NC(=O)[C@H](Cc2c[nH]c3ccccc23)NC(=O)OC(C)(C)C)C(=O)N[C@@H](CC(=O)O)C(=O)N[C@@H](Cc2ccccc2)C(N)=O)c1` (Boc-WK([CO-3Abz-OMe])DF-NH2), the IC50 in assay [3] is 15 nM. Also, the C/P in the assay filed under Cavia porcellus [2] was found to be 67.
For the compound `CC(=O)c1ccc(NC(=O)NCCCC[C@H](NC(=O)[C@H](Cc2c[nH]c3ccccc23)NC(=O)OC(C)(C)C)C(=O)N[C@@H](CC(=O)O)C(=O)N[C@@H](Cc2ccccc2)C(N)=O)cc1` (Boc-WK([CO-X1])DF-NH2), in assay [3], the IC50 is 46 nM. The EC50 in the assay filed under Cavia porcellus [5] was 85 nM; in the assay on NCI-H345 [7] it was 120 nM. The Max response in the assay with NCI-H345 [8] is given as 91%; in the assay listed under Cavia porcellus [6], 80%. The C/P in the assay filed under Cavia porcellus [2] turned out to be 0.26.
The compound `COC(=O)c1ccc(NC(=O)NCCCC[C@H](NC(=O)[C@H](Cc2c[nH]c3ccccc23)NC(=O)OC(C)(C)C)C(=O)N[C@@H](CC(=O)O)C(=O)N[C@@H](Cc2ccccc2)C(N)=O)cc1` (Boc-WK([CO-4Abz-OMe])DF-NH2) came in with a 50% inhibitory concentration (IC50) in assay [3] of 71 nM.

In general, IC50 refers to the concentration at which inhibition is half-maximal. High values mean a need for much substance, low ones inhibition by little substance. By EC50 is commonly meant the concentration giving half of the maximal effect.
